# Screening data as filed in PubChem BioAssay.
# SENP8 block-1 = inhibitors of human SENP8 protease; Q96LD8; recombinant SENP8, Nedd8 substrate fluorescence; inhibition, % at 20 µM; hit rate 0.64% among 360,000; in the data active means inhibition mostly above about 40%, no sharp cut-off; inactive means mostly below about 27%
# Target sequence (Q96LD8 whole entry, looked up): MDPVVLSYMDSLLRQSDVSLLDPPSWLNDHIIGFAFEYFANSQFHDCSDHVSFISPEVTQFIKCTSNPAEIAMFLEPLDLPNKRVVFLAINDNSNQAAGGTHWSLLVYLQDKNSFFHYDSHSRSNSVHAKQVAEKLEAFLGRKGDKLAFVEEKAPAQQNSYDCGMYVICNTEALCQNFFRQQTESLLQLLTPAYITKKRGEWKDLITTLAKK
# SENP8 block-2 = inhibitors of human SENP8 protease; Q96LD8; purified SENP8, Z-RLRGG-aminoluciferin cleavage, luminescence; inhibition, % at 10 µM; hit rate 1.2% among 330,000; in the data active means inhibition above about 50%
# SENP1 inh = SENP1 (human) catalytic domain inhibition; Q9P0U3; recombinant SENP1 catalytic domain, CyPet-SUMO1-YPet FRET cleavage; inhibition, % at 10 µM; hit rate 0.21% among 360,000;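 active means inhibition at least 30% at 10 µM, raw YFP signal under a set limit, fluorescence ratio 0.5 to 1.5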;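 further: 0% = enzyme with DMSO and 100% = no enzyme wells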
#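 Test system: recombinant human SENP1 catalytic domain, His6-tagged / Medium: pH 8 Tris buffer with EDTA, NaCl, BME, BSA, NP40, catalase / Also added: SUMO1 FRET substrate flanked by Cypet and Ypet, 25 nM / Times: 50 min reaction at room temperature / Signal: FRET, CFP and YFP emission / Control set: no-enzyme low control and enzyme-plus-DMSO high control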
# SENP6 inh = SENP6 protease inhibition; Recombinant SENP6 catalytic domain, aminoluciferin luminescence; inhibition, % at 10 µM; hit rate 1.8% among 330,000; AID 2599;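 active means inhibition above about 50% at the single tested dose, limit read from the data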;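 further: plate controls were DMSO wells with enzyme for no effect and DMSO wells lacking enzyme for full effect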
# CendR NRP1 mod = NRP-1/CendR interaction modulation | O14786 | FAM-RPARPAR peptide binding to NRP-1, fluorescence polarization | inhibition, % at 25 µM | hit rate 0.85% among 360,000;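 active means inhibition or corrected inhibition above about 18%, plus a signal ratio from 0.5 to 1.5, limit read from the data, passing the limit was not always enough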
# SENP7 block = inhibitors of human SENP7 protease | recombinant SENP7, Z-RLRGG-aminoluciferin luminescence, 40 min | inhibition, % at 5 µM | hit rate 1.5% among 330,000;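 active means inhibition above about 50% at the single test dose, limit read from the data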;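 further: plate controls were DMSO with enzyme for no effect and no enzyme buffer wells for full effect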
# Target sequence (Q9BQF6 706-1050 limits assumed): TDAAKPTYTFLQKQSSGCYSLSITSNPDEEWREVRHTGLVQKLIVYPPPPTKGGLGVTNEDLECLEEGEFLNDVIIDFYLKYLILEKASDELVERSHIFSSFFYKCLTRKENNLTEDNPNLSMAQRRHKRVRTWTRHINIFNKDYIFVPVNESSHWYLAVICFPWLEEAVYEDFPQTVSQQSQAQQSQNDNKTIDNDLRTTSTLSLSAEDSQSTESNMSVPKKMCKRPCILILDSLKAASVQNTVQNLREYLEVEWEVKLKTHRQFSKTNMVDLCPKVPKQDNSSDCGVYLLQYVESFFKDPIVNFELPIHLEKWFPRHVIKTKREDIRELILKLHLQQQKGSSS
# SENP8 conf = SENP8 (human) inhibition, single concentration confirmation; hit rate 15% among 1,400; purified SENP8, Nedd8-AMC/pro-Nedd8 cleavage fluorescence, 30 min; inhibition, % at 25 µM; shares compounds with SENP8 block-1; AID 624319; in the data active means inhibition mostly above about 39%, no sharp cut-off; inactive means mostly below about 34%
# Numbers without * were called inactive; i = inactive; / = no result shown. This is a sample that favours compounds with a hit; in the whole collection about 3.3% have one here.
SMILES,SENP8 block-1,SENP8 block-2,SENP1 inh,SENP6 inh,CendR NRP1 mod,SENP7 block,SENP8 conf
COC(=O)CCCC1=CC2=CC(=O)C(C)(OC(=O)c3cccs3)C(=O)C2=CN1CCCCO (configuration not stated),53*,7,-23,15,40*,2,56*
O=C(Nc1cccnc1)c1ccc(CN2CCc3ccccc3C2)cc1,51*,-9,-4,-14,5,-4,34
O=C1c2ccccc2C(=O)N1c1ccccc1,42*,/,1,/,2,/,4
CNc1ccc(-c2cccc([N+](=O)[O-])c2)cn1,-9,/,2,/,0,/,/
COc1cc(N)c(C(=O)c2nccc3cc(OC)c(OC)cc23)cc1OC,16,-9,2,-16,4,13,/
CC(=O)Nc1ccc(-c2csc(NCCc3ccccc3)n2)cc1,12,-4,-8,-8,-4,13,/
NS(=O)(=O)c1ccc(CCNC(=O)CSc2nc3c(sc(=S)n3-c3ccccc3)c(=O)[nH]2)cc1,23,/,2,/,-5,/,/
COc1ccc(NC(=O)C2CC(=O)OC23CCOC(C)(C)C3)cc1 (configuration not stated),42*,6,1,-11,2,0,10
O=C(COC(=O)c1ccc(F)cc1F)NCc1ccc2c(c1)OCO2,8,7,1,0,5,7,/
O=C(N/N=C/c1ccc([N+](=O)[O-])o1)c1cc(-c2cccc(Br)c2)nc2ccccc12,41*,-5,-8,0,-10,-6,18
CCc1ccc(NC(=O)NCCN2CCc3ccccc3C2)cc1,45*,-4,-3,0,3,-2,16
O=C(NCc1cccs1)C1CCCN1C(=O)Nc1ccc(F)cc1 (configuration not stated),41*,1,5,-13,6,9,13
O=C(Nc1c(-c2ccccc2)[nH][nH]c1=O)c1ccc(Br)cc1,58*,/,2,/,7,/,22
CC(C)Cn1cc(-c2cccc3nccn23)cn1,i,/,3,/,-8,/,/
Cc1ccc(Sc2cc(NCCCO)c([N+](=O)[O-])c3nonc23)cc1,44*,5,-16,37,0,5,48*
C[C@H](CO)N1C[C@H](C)[C@H](CN(C)S(=O)(=O)c2cccs2)OCc2cnnn2CCCC1=O,0,/,-1,/,-7,/,/
CC1(OC(=O)C2CCCC2)C(=O)C=C2C=C3CCCCN3C=C2C1=O (configuration not stated),57*,-11,-6,6,32*,-2,60*
CC1(/[N+]([O-])=C/c2ccc(Cl)cc2Cl)CCCCC1=O (configuration not stated),46*,6,2,19,8,5,0
CCNc1nc(NC(C)C)nc(N(C#N)C(C)C(=O)N(C)C)n1 (configuration not stated),45*,7,-1,17,-3,4,-10
N#Cc1cnc(Nc2nc3ccccc3o2)nc1-c1ccccc1,4,-14,1,-30,-2,-1,/
c1ccc(CNCCC(Cc2ccccc2)c2ccco2)cc1 (configuration not stated),48*,-5,-1,-16,13,4,-9
COc1ccc(NC(=O)[C@@H]2[C@@H]3C(=O)N(C4CCCCC4)C(=O)[C@@H]3C3c4ccccc4C=CN32)cc1 (some centres not stated),64*,2,24,9,-45,6,38*
CN(Cc1cn(-c2ccccc2)nc1-c1ccc(Cl)cc1)C(=O)CCC(=O)O,40*,10,3,3,22,-1,15
CC1CCCCC1NC(=O)c1cc(Cl)nc2ccccc12 (configuration not stated),-18,/,-3,/,-10,/,/
CC/C(=N/Nc1ccccc1C)c1cnnc(SC)n1,11,0,1,27,1,7,/
SMILES,SENP8 block-1,SENP8 block-2,SENP1 inh,SENP6 inh,CendR NRP1 mod,SENP7 block,SENP8 conf
Cc1c(CCC(=O)O)c(=O)oc2cc(OCc3ccccc3F)ccc12,-286,-5,1,11,3,-1,/
[O-]C1=N/[N+](=C/c2ccccc2Cl)CC1,50*,-8,0,-10,6,-6,34
CC(C)(C)S(=O)N1Cc2cc(C(=O)N3CCc4ccccc4C3)nc(-c3cccc(-c4ccncc4)c3)c2[C@H]1CCO (some centres not stated),-12,/,-9,/,-28,/,/
Cc1cc2c(N)cccc2nn1,114*,95*,15,91*,41*,47,45*
O=C(CN1CCN(C(=O)CNC(=O)c2ccc(N3CCCC3=O)cc2)CC1)Nc1cccc(F)c1,22,/,0,/,-1,/,/
COc1cccc2nc3cc(C)c(C)cc3nc12,42*,95*,42,91*,6,97*,78*
O=C(Cc1cc(=O)[nH][nH]1)N/N=C/C=C/c1ccccc1,44*,1,0,4,-4,4,34
O=C(OCc1ccc(Cl)c(Cl)c1)c1cnccn1,45*,-17,2,9,20,1,-9
CCOC(=O)C1=CCN(S(=O)(=O)c2ccccc2F)C1c1cccc(C)c1 (configuration not stated),16,/,5,/,6,/,/
NNC(=O)c1ccc(COc2ccc3c(c2)CCC3)cc1,1,-13,3,-1,-11,-3,/
O=C(c1ccc(Cl)cc1)N1CCN(c2ccc([N+](=O)[O-])c(NCc3cccnc3)c2)CC1,46*,5,4,-9,0,-3,18
Cc1ccc(C=Nc2ccc(N(C)C)cc2)o1,45*,-33,3,11,3,14,14
CC(=O)c1cccc(NC(=O)C2Cc3c(-c4ccc(Cl)cc4)ccnc3O2)c1 (configuration not stated),10,/,0,/,-11,/,/
CC1(c2nnnn2Cc2ccccc2)CCC(=O)N1Cc1cccs1 (configuration not stated),19,/,-1,/,4,/,/
Nc1ccc(-c2cc(N)n(-c3ccccc3)n2)cc1,-174,13,-1,7,8,18,/
COc1ccc(Nc2nc(NN)nc(C)c2[N+](=O)[O-])cc1,60*,1,4,-5,-6,6,14
COc1ccc(Cl)cc1NC(=O)CN1C(=O)NC(Cc2c[nH]c3ccccc23)C1=O (configuration not stated),12,-6,1,-1,10,1,/
Nc1ccccc1CCc1ccccc1N,6,/,2,/,-48,/,/
